Laboratory results reported in ChEMBL document CHEMBL1681637, “Synthesis and antitubercular activity of monocyclic nitroimidazoles: insights from econazole” (Bioorg Med Chem Lett, 2011).
In brackets after ≈: the same amount, converted by molar mass.

Columns and labels:
Candida albicans = experiment: Antifungal activity against Candida albicans ATCC 90027 after 48 hrs by broth microdilution method; assay type: functional; conditions: ATCC 90027, 48 h
Vero = experiment: Cytotoxicity against african green monkey Vero cells by MTT assay; assay type: cell-based; conditions: Chlorocebus sabaeus
Outline: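 Vero cells were exposed to compound stocks made in DMSO and serially diluted 2-fold in RPMI 1640 medium. The top test concentration varied between compounds because of limited solubility. MTT read-out followed the kit manufacturer's protocol.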

Structure (SMILES)	MIC (Candida albicans) [µg/mL]	IC50 (Vero) [µg/mL]
O=[N+]([O-])c1cn(CC(O)c2ccc(Cl)cc2)c(Br)n1 (racemic)	> 256	> 100
O=[N+]([O-])c1cn(CC(O)c2ccc(Cl)cc2Cl)cn1 (racemic)	> 256	> 250
Cc1nc([N+](=O)[O-])cn1CC(O)c1ccc(Cl)cc1Cl (racemic)	> 256	> 250
O=[N+]([O-])c1cn(CC(O)c2ccc(Cl)cc2Cl)c(Br)n1 (racemic)	> 256	100 (≈ 262 µM)
O=[N+]([O-])c1cn(CC(O)c2ccc(F)cc2F)cn1 (racemic)	> 256	292 (≈ 1080 µM)
O=[N+]([O-])c1cn(CC(O)c2ccc(F)cc2F)c(Br)n1 (racemic)	> 256	> 200
O=[N+]([O-])c1cn(CC(O)c2ccc(F)cc2)c(Br)n1 (racemic)	> 256	> 100
O=[N+]([O-])c1ccc(C(O)Cn2cc([N+](=O)[O-])nc2Br)cc1 (racemic)	> 256	> 100
O=[N+]([O-])c1cn(CC(O)c2ccc(-c3ccccc3)cc2)c(Br)n1 (racemic)	> 256	> 100
O=[N+]([O-])c1cn(CC(O)c2ccccc2)c(Br)n1 (racemic)	> 256	> 100
Cc1ccc(C(O)Cn2cc([N+](=O)[O-])nc2Br)c(C)c1 (racemic)	> 256	22 (≈ 64.7 µM)
O=[N+]([O-])c1cn(CC(OCc2ccc(Cl)cc2)c2ccc(Cl)cc2Cl)cn1 (racemic)	> 256	> 16
Cc1nc([N+](=O)[O-])cn1CC(OCc1ccc(Cl)cc1)c1ccc(Cl)cc1Cl (racemic)	> 256	> 31
O=[N+]([O-])c1cn(CC(OCc2ccc(Cl)cc2)c2ccc(Cl)cc2Cl)c(Br)n1 (racemic)	> 256	> 62.5
O=[N+]([O-])c1cn(CC(OCc2ccc(Cl)cc2)c2ccc(F)cc2F)cn1 (racemic)	> 256	> 25
O=[N+]([O-])c1cn(CC(OCc2ccc(Cl)cc2)c2ccc(F)cc2F)c(Br)n1 (racemic)	> 256	> 25
O=[N+]([O-])c1cn(CC(OCc2ccccc2F)c2ccc(Cl)cc2Cl)cn1 (racemic)	> 256	> 63
O=[N+]([O-])c1cn(CC(OCc2ccc(F)cc2)c2ccc(Cl)cc2Cl)cn1 (racemic)	> 256	> 16
O=[N+]([O-])c1cn(CC(OCc2ccccc2F)c2ccc(Cl)cc2Cl)c(Br)n1 (racemic)	> 256	> 63
O=[N+]([O-])c1cn(CC(OCc2ccc(F)cc2)c2ccc(Cl)cc2Cl)c(Br)n1 (racemic)	> 256	> 16
O=[N+]([O-])c1cn(CC(OCc2ccc(F)cc2F)c2ccc(Cl)cc2Cl)cn1 (racemic)	> 256	> 25
O=[N+]([O-])c1cn(CC(OCc2cc(F)ccc2F)c2ccc(Cl)cc2Cl)cn1 (racemic)	> 256	> 25
O=[N+]([O-])c1cn(CC(OCc2ccc(OC(F)(F)F)cc2)c2ccc(Cl)cc2Cl)cn1 (racemic)	> 256	> 25
O=[N+]([O-])c1cn(CC(OCc2cc(F)cc(F)c2)c2ccc(Cl)cc2Cl)cn1 (racemic)	> 256	> 25
O=[N+]([O-])c1cn(CC(OCc2cc(F)cc(F)c2)c2ccc(Cl)cc2Cl)c(Br)n1 (racemic)	> 256	> 6

Structure (SMILES)	MIC (Candida albicans) [µg/mL]	IC50 (Vero) [µg/mL]
O=[N+]([O-])c1cn(CC(OCc2ccc(F)cc2)c2ccc(F)cc2F)cn1 (racemic)	> 256	> 50
O=[N+]([O-])c1cn(CC(OCc2ccc(OC(F)(F)F)cc2)c2ccc(F)cc2F)cn1 (racemic)	> 256	> 50
O=[N+]([O-])c1cn(CC(OCc2cc(F)cc(F)c2)c2ccc(F)cc2F)cn1 (racemic)	> 256	> 50
COc1nc([N+](=O)[O-])cn1CC(O)c1ccc(Cl)cc1Cl (racemic)	> 256	100 (≈ 301 µM)
COc1nc([N+](=O)[O-])cn1CC(O)c1ccc(F)cc1F (racemic)	> 256	> 100
COc1nc([N+](=O)[O-])cn1CC(O)c1ccc(F)cc1 (racemic)	> 256	> 100
COc1nc([N+](=O)[O-])cn1CC(O)c1ccc(Cl)cc1 (racemic)	> 256	> 100
COc1nc([N+](=O)[O-])cn1CC(O)c1ccc([N+](=O)[O-])cc1 (racemic)	> 256	> 100
COc1nc([N+](=O)[O-])cn1CC(O)c1ccc(-c2ccccc2)cc1 (racemic)	> 256	> 100
CSc1nc([N+](=O)[O-])cn1CC(O)c1ccc(Cl)cc1Cl (racemic)	> 256	59 (≈ 169 µM)
COc1nc([N+](=O)[O-])cn1CC(O)c1ccccc1 (racemic)	> 256	> 100
COc1nc([N+](=O)[O-])cn1CC(O)c1ccc(C)cc1C (racemic)	> 256	84 (≈ 288 µM)
COc1nc([N+](=O)[O-])cn1CC(OCc1ccc(Cl)cc1)c1ccc(Cl)cc1Cl (racemic)	> 256	> 8
CSc1nc([N+](=O)[O-])cn1CC(OCc1ccc(F)cc1)c1ccc(Cl)cc1Cl (racemic)	> 256	> 13
COc1nc([N+](=O)[O-])cn1CC(OCc1ccc(OC(F)(F)F)cc1)c1ccc(Cl)cc1Cl (racemic)	> 256	> 13
COc1nc([N+](=O)[O-])cn1CC(OCc1ccc(Cl)cc1)c1ccc(F)cc1F (racemic)	> 256	> 13
COc1nc([N+](=O)[O-])cn1CC(OCc1ccc(F)cc1)c1ccc(F)cc1F (racemic)	> 256	> 25
COc1nc([N+](=O)[O-])cn1CC(OCc1ccc(OC(F)(F)F)cc1)c1ccc(F)cc1F (racemic)	> 256	> 25
COc1nc([N+](=O)[O-])cn1CC(OCc1cc(F)cc(F)c1)c1ccc(Cl)cc1Cl (racemic)	> 256	> 50
COc1nc([N+](=O)[O-])cn1CC(OCc1ccc(F)cc1)c1ccc(Cl)cc1Cl (racemic)	> 256	> 13
CSc1nc([N+](=O)[O-])cn1CC(OCc1ccc(Cl)cc1)c1ccc(Cl)cc1Cl (racemic)	> 256	> 13
CSc1nc([N+](=O)[O-])cn1CC(OCc1cc(F)cc(F)c1)c1ccc(Cl)cc1Cl (racemic)	> 256	> 135
CSc1nc([N+](=O)[O-])cn1CC(OCc1ccc(Cl)cc1)c1ccc(F)cc1F (racemic)	> 256	> 13
Clc1ccc(COC(Cn2ccnc2)c2ccc(Cl)cc2Cl)cc1 (stereo not drawn) [ECONAZOLE]	16 (≈ 41.9 µM)	–
O=[N+]([O-])c1cn2c(n1)OC[C@@H](OCc1ccc(OC(F)(F)F)cc1)C2 [PRETOMANID]	> 256	–
